Data from ChEMBL document CHEMBL1131231, “New azole antifungals. 2. Synthesis and antifungal activity of heterocyclecarboxamide derivatives of 3-amino-2-aryl-1-azolyl-2-butanol” (1998).
≈ marks a conversion by molar mass, not a printed value.

How the values were obtained:
Candida albicans [1] = assay: In vivo antifungal activity against murine candidosis model after peroral administration with 1 mg/kg at various time intervals. (percent protection for 100% mortality with fluconazole-treated group.); format: functional; conditions: route oral
In short: (§1)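 Male mice, groups of 10, infected iv with 0.2 mL Candida albicans at (2–8) × 10⁷ cfu/mL. Oral suspension in 1% Tween + 0.2% carboxymethylcellulose in water, given 1, 4 and 24 h post-infection; vehicle controls and a fluconazole group at the same dose. Survival scored on days 1, 2, 3, 5, 7, 9, reported as % surviving on the day untreated, or fluconazole-treated, mortality reached 100%.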

Candida albicans [2] = assay: In vivo antifungal activity against murine candidosis model after peroral administration with 1 mg/kg at various time intervals. (percent protection for 100% mortality with untreated group); format: functional; conditions: route oral; in short: as §1
[3] = The compound was tested in vitro for antifungal activity against 10 yeasts.; format: functional
In short: (§2)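 Agar dilution on Kimmig's agar with 0.5% glycerol; ATCC or clinical isolates, inocula at 10⁵ cfu/mL. Drugs from 800 μg/mL stock in 50% ethanol, 2-fold serial dilutions 80 to 0.03 μg/mL in plates. Incubated 25 °C, 48 h for yeasts, 120 h for filamentous fungi. Value is geometric mean of MICs (μg/mL); >80 taken as 160, ≤0.03 as 0.03.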

[4] = The compound was tested in vitro for antifungal activity against 6 filamentous fungi.; format: functional; in short: as §2
[5] = In vivo antifungal activity against murine candidosis model after peroral administration with 1 mg/kg for 5 days.(percent protection for 100% mortality with untreated group); format: functional, Mus musculus; conditions: route oral
In short: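 Second murine systemic Candida albicans model. Mice, n = 10 per group, dosed orally once daily for 5 days after infection. Animals observed for 65 days, with survival rate as read-out and vehicle controls included. Reported as % protection on the day of 100% mortality in the untreated group or in the fluconazole-treated group.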

Candida albicans [6] = assay: In vivo antifungal activity against murine candidosis model after peroral administration with 0.5 mg/kg at various time intervals. (percent protection for 100% mortality with untreated group); format: functional; conditions: route oral; in short: as §1
Candida albicans [7] = assay: In vivo antifungal activity against murine candidosis model after peroral administration with 0.5 mg/kg at various time intervals. (percent protection for 100% mortality with fluconazole-treated group.); format: functional; conditions: route oral; in short: as §1

Structure (SMILES) | Protection (Candida albicans [1]) [%] | Protection (Candida albicans [2]) [%] | MIC [3] [µg/mL] | MIC [4] [µg/mL] | Protection [5] [%] | Protection (Candida albicans [6]) [%] | Protection (Candida albicans [7]) [%]
Cc1c(C(=O)N[C@H](C)[C@](O)(Cn2cncn2)c2ccc(F)cc2F)cnn1-c1ccc(Br)cc1 | 50 | 100 | 2 (≈ 3.76 µM) | 13 (≈ 24.5 µM) | – | – | –
Cc1c(C(=O)N[C@H](C)[C@](O)(Cn2cncn2)c2ccc(F)cc2F)cnc2cc(-c3ccc(Cl)cc3)nn12 | 0 | 100 | 1.4 (≈ 2.6 µM) | 6.3 (≈ 11.7 µM) | – | – | –
COc1ccc(-n2ncc(C(=O)N[C@H](C)[C@](O)(Cn3cncn3)c3ccc(F)cc3F)c2C)cc1 | 0 | 0 | 6.1 (≈ 12.6 µM) | 23 (≈ 47.7 µM) | – | – | –
Cc1nn(-c2ccc(Cl)cc2)c(C)c1C(=O)N[C@H](C)[C@](O)(Cn1cncn1)c1ccc(F)cc1F | 20 | 90 | 1.5 (≈ 2.99 µM) | 8.9 (≈ 17.8 µM) | – | – | –
C[C@@H](NC(=O)c1cnn(-c2ccc(Cl)cc2)c1C(F)(F)F)[C@](O)(Cn1cncn1)c1ccc(F)cc1F | 50 | 100 | 1.2 (≈ 2.22 µM) | 7.1 (≈ 13.1 µM) | – | – | –
C[C@@H](n1cnc2cc(-c3ccc(C(=N)NC#N)cc3)sc2c1=O)[C@](O)(Cn1cncn1)c1ccc(F)cc1F | <20 | 100 | 2.7 (≈ 4.94 µM) | 80 (≈ 146 µM) | – | – | –
C[C@@H](NC(=O)c1cnn(-c2ccc(Cl)cc2)c1)[C@](O)(Cn1cncn1)c1ccc(F)cc1F | 50 | 100 | 1.9 (≈ 4.02 µM) | > 80 | – | – | –
C[C@@H](n1cnc2cc(-c3ccc([N+](=O)[O-])cc3)sc2c1=O)[C@](O)(Cn1cncn1)c1ccc(F)cc1F | 90 | 100 | 5.9 (≈ 11.2 µM) | > 80 | – | – | –
OC(Cn1cncn1)(Cn1cncn1)c1ccc(F)cc1F [FLUCONAZOLE] | – | – | 30 (≈ 98 µM) | > 80 | 100 | 100 | –
CC(=O)ONC(=N)c1ccc(-c2cc3ncn([C@H](C)[C@](O)(Cn4cncn4)c4ccc(F)cc4F)c(=O)c3s2)cc1 | 0 | 60 | 3.7 (≈ 6.38 µM) | 36 (≈ 62.1 µM) | – | – | –
Cc1c(C(=O)N[C@H](C)[C@](O)(Cn2cncn2)c2ccc(F)cc2F)cnn1-c1ccc(F)cc1F | 0 | 0 | 5.3 (≈ 10.9 µM) | 63 (≈ 129 µM) | – | – | –
C[C@@H](n1cnc2cc(-c3ccc(C(N)=O)cc3)sc2c1=O)[C@](O)(Cn1cncn1)c1ccc(F)cc1F | 20 | 100 | 1.3 (≈ 2.49 µM) | 45 (≈ 86.1 µM) | – | – | –
Cc1c(S(=O)(=O)c2ccc(Cl)cc2)csc1C(=O)N[C@H](C)[C@](O)(Cn1cncn1)c1ccc(F)cc1F | 0 | 70 | 1.6 (≈ 2.82 µM) | 11 (≈ 19.4 µM) | – | – | –
Cc1c(C(=O)N[C@H](C)[C@](O)(Cn2cncn2)c2ccc(F)cc2F)cnn1-c1cc(Cl)cc(Cl)c1 | 0 | 20 | 19 (≈ 36.4 µM) | > 80 | – | – | –
C[C@@H](n1cnc2cc(-c3ccc(C(=N)NO)cc3)sc2c1=O)[C@](O)(Cn1cncn1)c1ccc(F)cc1F | 0 | 90 | 2.4 (≈ 4.46 µM) | > 80 | – | – | –
C[C@@H](n1cnc2cc(-c3ccc(F)cc3)sc2c1=O)[C@](O)(Cn1cncn1)c1ccc(F)cc1F | 100 | 100 | 0.4 (≈ 0.804 µM) | 2.2 (≈ 4.42 µM) | – | – | –
CC(C)c1c(C(=O)N[C@H](C)[C@](O)(Cn2cncn2)c2ccc(F)cc2F)cnn1-c1ccc(Cl)cc1 | 0 | 60 | 3.3 (≈ 6.41 µM) | > 80 | – | – | –
C[C@@H](n1cnc2cc(-c3ccc(C4=NCCO4)cc3)sc2c1=O)[C@](O)(Cn1cncn1)c1ccc(F)cc1F | 20 | 100 | 1.9 (≈ 3.46 µM) | > 80 | – | – | –
CCCc1c(C(=O)N[C@H](C)[C@](O)(Cn2cncn2)c2ccc(F)cc2F)cnn1-c1ccc(Cl)cc1 | 0 | 100 | 1.9 (≈ 3.69 µM) | 36 (≈ 69.9 µM) | – | – | –
Cc1c(C(=O)N[C@H](C)[C@](O)(Cn2cncn2)c2ccc(F)cc2F)cnn1-c1c(Cl)cccc1Cl | 0 | 0 | 21 (≈ 40.3 µM) | > 80 | – | – | –
C[C@@H](NC(=O)c1ccn(-c2ccc(Cl)cc2)c1)[C@](O)(Cn1cncn1)c1ccc(F)cc1F | – | – | 1.2 (≈ 2.54 µM) | 17 (≈ 36 µM) | – | 0 | 0
